Measured values reported in the EternaBench riboswitch data.

Test system: MS2 coat protein
Assay: apparent Kd, MS2 coat protein; higher = weaker binding; RNA-MaP array
Summary of the method: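 With or without input ligand, designed RNAs transcribed on an Illumina sequencing chip from sequenced DNA templates were incubated at room temperature with fluorescently labeled MS2 coat protein at 1.5 nM to 3 μM. The buffer was Tris-HCl pH 7.5 with KCl, MgCl2, BSA, DTT, tRNA and Tween20, and incubation ran 0.8–1.5 h at the lowest and 10–20 min at the highest concentrations. Apparent Kd is reported as the median of fits to binding curves from individual clusters. Designs measured on fewer than 10 clusters are not included.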

[1] = designed as: OFF switch for flavin mononucleotide, no ligand
[2] = ligand present: flavin mononucleotide, designed as: OFF switch for flavin mononucleotide
[3] = designed as: ON switch for flavin mononucleotide, no ligand
[4] = ligand present: flavin mononucleotide, designed as: ON switch for flavin mononucleotide
[5] = designed as: ON switch for tryptophan, no ligand
[6] = ligand present: tryptophan, designed as: ON switch for tryptophan

Sequence	apparent Kd [1] [nM]	apparent Kd [2] [nM]	apparent Kd [3] [nM]	apparent Kd [4] [nM]	also measured
UUAGACCUGCGAGGAUAUUCCAGACUAACUGAGGAAGAAGGCGCUAGAACAUGAGGAUCACCCAUGUAACAGGGAACACUUCGU	9.82	26.3	–	–	–
GUAUGCCACAGGGACAUGAGGAUCACCCAUGUAAAUACGGAUAGAAGGCGACGAGCGUAGCUCUUCGAGGAUAUAUGCUUUUUG	31.5	34.2	–	–	–
CCGAACACUUAGAAGGAUUUAAUCUAUAAUUGAAUAGGAUAUAAGGCCUUACGUGCGAAUGAACACAUGAGGAUCACCCAUGUA	15.1	12.6	–	–	–
AUGUCGCAAUGGAAAAGACAUGAGGAUCACCCAUGUCAGCGUAGAAGGACCUUGUCGACUAAUGGGUAGGAUAUACGAGAAUCC	–	–	6.79	7.2	–
ACAUGAUGCUAGAAGGGCACACAUGAGGAUCACCCAUGUCGAACGAUUCUUCGGGACUAUCGCAUGCAGGAUAUAGCUAAAUCG	–	–	13.2	8.24	–
GUACCACAGUCGGCCGCCACUAAGUUGUAUUCCAGCAGGACGAAACAUGAGGAUCACCCAUGUCCUAGGACCGGGACUUCCGUCG	–	–	–	–	apparent Kd [5]: 21.2 nM; apparent Kd [6]: 21.6 nM
AUAGCCAAACAAGGAUAUACGCGCGUCACAGAAAAUGGGACAUGAGGAUCACCCAUGUGGGAAGAGUAGAAGGUGUUUCCAGAU	251	147	–	–	–
ACCUACGUAGGAUAUACGCAUCGUGGACCGCAUGCCCGUGCACAUGAGGAUCACCCAUGUAGAAGGACGUACGC	17.1	22.6	–	–	–
CUUGAACCAUCACAUGAGGAUCACCCAUGUAGACUAUAAACUGAGGAUAUCACAGCGAGCAGUCAUGAGAAGGCAGAAUGACGG	–	–	15.3	13.6	–
CAAUAACAGAAAGGAUAUGGGCUCGAUACAUGAGGAUCACCCAUGUCUCCGUCAACGCUCAGUGCCCAGAAGGUUCCGCAGAAU	–	–	34	20.2	–
UACAUUCGUCAGGAUAUCCAUCAGCCAGGCCUCGGAGAAGGGACUACAUGAGGAUCACCCAUGUGUAACCUCGU	40.4	88.8	–	–	–
UGCUUAAGACAGAAGGGCGUUCCGGAUGGUACCGCAGGAUAUGUCAACAUGAGGAUCACCCAUGUUACUAGCUAUGUUUCAAUU	–	–	9.97	6.09	–
GGUUCUUGUUGACGUUUAUACAUGAGGAUCACCCAUGUUGCGCAGGAUAUUUCACAUUGAUAGAGAAAGAAGGGCGAUGUACGU	–	–	10.4	8.68	–
GAGUCGCGAGGAUAUGGAAUGGACUACAUGAGGAUCACCCAUGUCCUUUCCCUUGUUUGUCCAGAAGGCGCCAUCC	27	24.4	–	–	–
CUGAACUAAGGAUAUACGGCCCUCAAUUAUAAUUCUGUGAAACAUGAGGAUCACCCAUGUAGAAGGUAGUCGAC	14.1	18.1	–	–	–
CGACGCUUAGGAUAUUGGUACACCUACAUGAGGAUCACCCAUGUGACUCCUUUACAAGGGCAAGAAGGAAGUUGGU	110	221	–	–	–
GGACAACAUGAGGAUCACCCAUGUCCUGAUACCAGUCAGCGCAGUGACCCUUGGCAGCAGACGGAUACGAAAUAACUGAGAGAUA	–	–	–	–	apparent Kd (designed as: ON switch for theophylline, no ligand): 40.6 nM; apparent Kd (ligand present: theophylline, designed as: ON switch for theophylline): 42.1 nM
AUUGUGAUAGCAGGAUAUUGUAUUGGUACAUGAGGAUCACCCAUGUUAAAAUCCUCUUGAUUUAGCAAGAAGGGCUCCAUGGCA	21.8	18.3	–	–	–
AUCAGUGGCUAGGAUAUGUUAGUCAGAUAUACAACAGAAGGAGCGACAUGAGGAUCACCCAUGUUACAGUGGAG	13	22.2	–	–	–
GUACUGUACAAGAAGGUUGAUUUGCAUCAAGAUCCGAUUUACAUGAGGAUCACCCAUGUUUUAUCAAAGGAUAUUGGUACAACG	11	66.8	–	–	–
CUAAUGGAAGGAUAUACAUGAGGAUCACCCAUGUUUAAGUGAUUAGCGAAUUGUCAACGUAGAAGGUCCAAUUA	42.6	84.3	–	–	–
UUCGGCCUUUAGAAGGAUUGUAUACAUGAGGAUCACCCAUGUUGGUGAUACAGAUAUAUUCGGCAAUAGGAUAUAAGCAGGUGA	826	598	–	–	–
AACCGGCAAGGAUAUACAUGAGGAUCACCCAUGUACGACGCGCUGGCUACGUUUUUAUGUAGAAGGUGCCGACC	6.19	6.26	–	–	–
GCCCGGACACAAGGAUAUCAGACCAAUACAUGAGGAUCACCCAUGUCGGGCCUCUAAGUACGACCUGAGAAGGUGUCUCCCAGU	421	345	–	–	–

Sequence	apparent Kd [1] [nM]	apparent Kd [2] [nM]	apparent Kd [3] [nM]	apparent Kd [4] [nM]	also measured
CCUGACAUGAGGAUCACCCAUGUGUGAGCACGAGGACCGGUACGGCCGCCACUCGCGUUGCCGGCCGGACUAUCUGGCGAAGUCA	–	–	–	–	apparent Kd [5]: 32.9 nM; apparent Kd [6]: 35.1 nM
GGUUCCGCUAAGGUGAAACAUGAGGAUCACCCAUGUCAAUCUGAGGAUAUUUAUCUCGACGAGGCAAAGAAGGCAGACUCGCGG	9.53	14.8	–	–	–
CAGACCCGGAAGAAGGAGGAGACAUAAACACGCCUAGGAUAUACGCCUGAAUAAACGUAAACAUGAGGAUCACCCAUGUCAAAC	–	–	9.5	8.4	–
UUCAUUCGAACCAAGGAUAUGUGAUAAGUUACAUGAGGAUCACCCAUGUAUCAGUACAUCAACAGACAGAAGGUGGUGCAUAGUCA	–	–	7.14	6.57	–
GGGAUACAUGAGGAUCACCCAUGUCAGGAUAUCUUUUACCGGCACGACAAUCAUAUGAAGAGAAGGGACUAUAU	35	31.9	–	–	–
GUGUCGCGUACAGGAUAUGCUUAGGCGCUGCCCUCACAUGAGGAUCACCCAUGUAGUUUCCGCAGGCAGAAGGGUACUGACGUC	9.67	16.2	–	–	–
UGUAACACAGGAUAUACAUAGGCCAGCCACUGACUCAGGUCACAUGAGGAUCACCCAUGUAGAAGGGUGCUGAA	116	84.1	–	–	–
CGUUCAGAUCAUGAUAACAUGAGGAUCACCCAUGUGGAAUAAUAGGAUAUGGAGAACAAAAUUAACCAGAAGGAUUAUAACAAA	–	–	70	44.9	–
AGAAAGAAUCAGAAGGCAGAGAUGUCUAUCUACUGAGGAUAUGAAUGACAUGAGGAUCACCCAUGUUGUCAGGCCAGGCCCAAC	–	–	7.78	9.75	–
GACAGACAUGAGGAUCACCCAUGUGAUACAGGCGUAGGAUAUUCGUGAGGAUACAGAAAAGAAGAAGGACGGGAAG	–	–	40.3	38	–
UCUUUAAGCACAGGAUAUUGGUACAUGAGGAUCACCCAUGUGGAUCGUACUACCUCUCCACCGGACAAGAAGGGUGCGCCUACG	–	–	172	125	–
UAGUUGCAUACAUGAGGAUCACCCAUGUUUUAAUGGGUAACUAGAAGGUGUUGACGUUGGCUAAACAAGGAUAUAGUUCGUGCU	43.3	46.5	–	–	–
UUAUACGCGAAAGGAUAUCUGAGAGUGGGAUCGUGGACAUGAGGAUCACCCAUGUGGAGAGAGGGAGAGAAGGUUCGGGUAUUC	31.7	29.5	–	–	–
AGUACCGUACGGAAAACAUGAGGAUCACCCAUGUCUAAUUAGAAGGAUAUGCUCUGUAAAUCGACGCAGAAGGUCAGCUAGAAU	–	–	22.5	19	–
CACAGGUCAGUAGGAUAUGCUACAUGAGGAUCACCCAUGUGGUGGUAUAUGCGUCUAGGCGCAAAGCAGAAGGACUUCCAGGUG	42	146	–	–	–
GCCGACCUCACAUGAGGAUCACCCAUGUGCCGGAAACUACUGAGAAGGGCUCUAAUUCCAGGCGAGCAGGAUAUCAUAAAAUAG	–	–	17.4	8.78	–
UAGGACAUCCAGAAGGUAACCCAAUGAUAUAACACAUGAGGAUCACCCAUGUUGAAUCAGAGACUUAAGGAUAUGGUUGAUCUU	–	–	23.1	13.5	–
UUUAUGUCAGGAUAUCCAACACUAUGGGAAAGUAAAUAUAGGGAGAAGGGACAUGAGGAUCACCCAUGUCAACA	8.12	8.59	–	–	–
AUGUAGUCGGUAGGAUAUACGAGUCUGAUAACAGUAGAAGGACCGAGUACGGCUCCGCAGUACAUGAGGAUCACCCAUGUGAUC	–	–	533	286	–
ACACAUAAUCUCGGACAUGAGGAUCACCCAUGUGUCACAAUCAGAAGGCACACUUGACAAGGGAGUGAGGAUAUGAAUACAUUA	124	32.7	–	–	–
AAGGAAUAUGAGGAUAUUGAUGCGAAACCUACUCAAGAAGGCAUAACAUGAGGAUCACCCAUGUGACCCUUAUA	19.4	34.4	–	–	–
UACCGGGCGAUAGGAUAUAUCAGUUACUUCACAUGAGGAUCACCCAUGUUACCCGUGGAAAGUUGAUAGAAGGAUCCAGCUCCA	44.8	41.2	–	–	–
AUCGUGCCAAGAGGAUAUCACCAUUCAAUACCCACAUGAGGAUCACCCAUGUAUGCAGUGUUCCGUGAGAAGGCUUGCAUACCA	–	–	113	19.4	–
AGUGCAAUAUAGAAGGCCCAAACAUGAGGAUCACCCAUGUAGGUGUCACUGGUAGUGAAGGCUCGGGAGGAUAUAUCAUCCACA	–	–	32.9	30.7	–
